# Activity calls are given as the source filed them. No cut-off for these calls is given here.
# Key:
# [1] = Cytotoxicity against human HeLa cells assessed as reduction in cell viability by XTT assay; assay type: cell-based; conditions: read-out: MCC50
# Outline: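 HeLa cells grown in DMEM with 10% FBS, penicillin and streptomycin at 37 °C, 5% CO2; 30 000 cells/well. XTT viability read at 450 and 650 nm. MCC50 (50% lysis) came from viability-versus-concentration curves. Two experiments, each in triplicate.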
# [2] = target: T1, Flavodoxin (Helicobacter pylori (strain ATCC 700392 / 26695) (Campylobacter pylori)) (UniProt O25776); assay: Inhibition of flavodoxin in Helicobacter pylori SS1 assessed as reduction in bacterial growth measured after 48 hrs by resazurin staining-based microdilution method
# T1 sequence (whole entry): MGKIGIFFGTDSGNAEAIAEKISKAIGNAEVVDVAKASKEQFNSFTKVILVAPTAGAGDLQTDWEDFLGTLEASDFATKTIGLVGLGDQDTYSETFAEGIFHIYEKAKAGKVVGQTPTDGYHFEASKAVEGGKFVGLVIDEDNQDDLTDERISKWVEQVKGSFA
# Outline: (§1)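 Broth microdilution in brain heart infusion with 4% FBS. Inoculum diluted to OD600 0.01. Two-fold dilutions from a DMSO stock cover 64–0.031 μg/mL, with DMSO ≤1% v/v. Incubated 48 h at 37 °C under microaerophilic conditions. MIC is the lowest concentration giving complete growth inhibition, read by resazurin colour change and confirmed by spotting on blood agar. Run twice in triplicate.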
# [3] = target: T1, Flavodoxin (Helicobacter pylori (strain ATCC 700392 / 26695) (Campylobacter pylori)); assay: Inhibition of flavodoxin in Mnz-resistant Helicobacter pylori NCTC 11637 ATCC 43504 assessed as reduction in bacterial growth measured after 48 hrs by resazurin staining-based microdilution method; conditions: Helicobacter pylori NCTC 11637 = CCUG 17874 = ATCC 43504; outline: as §1
# [4] = target: T1, Flavodoxin (Helicobacter pylori (strain ATCC 700392 / 26695) (Campylobacter pylori)); assay: Inhibition of flavodoxin in Helicobacter pylori ATCC 700392 26695 assessed as reduction in bacterial growth measured after 48 hrs by resazurin staining-based microdilution method; conditions: Helicobacter pylori 26695; outline: as §1
# [5] = Therapeutic index, ratio of MCC50 for human HeLa cells to MIC for inhibition of flavodoxin in Helicobacter pylori SS1 assessed as reduction in bacterial growth; assay type: toxicity; conditions: HeLa cells versus Helicobacter pylori SS1, read-out: TI
# Outline: (§2)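 TI is MCC50/MIC. For MCC50, HeLa cells (30 000/well, DMEM with 10% FBS) were exposed to compound at 25–1000 μM final. Viability by XTT at 450/650 nm; MCC50 is the concentration giving 50% lysis from viability curves. Run twice in triplicate.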
# [6] = Therapeutic index, ratio of MCC50 for human HeLa cells to MIC for inhibition of flavodoxin in Mnz-resistant Helicobacter pylori NCTC 11637 ATCC 43504 assessed as reduction in bacterial growth; assay type: toxicity; conditions: read-out: TI; outline: as §2
# [7] = Therapeutic index, ratio of MCC50 for human HeLa cells to MIC for inhibition of flavodoxin in Helicobacter pylori ATCC 700392 26695 assessed as reduction in bacterial growth; assay type: toxicity; conditions: HeLa cells versus Helicobacter pylori ATCC 700392 26695, read-out: TI; outline: as §2
# [8] = Toxicity in NMRI mouse infected with Helicobacter pylori SS1 assessed as change in body weight at 10 to 20 mg/100g, po administered daily via gavage for 8 days starting from 1 week post-infection; assay type: organism-based; conditions: in vivo
# Outline: (§3)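 Female 6-week-old SPF NMRI mice infected orogastrically with Hp SS1 on days 1 and 3. Compound in 5–10% DMSO/olive oil (100 μL) given by daily oral gavage for 8 days from day 8. Body weight and appetite were monitored during treatment; infected controls received vehicle alone.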
# [9] = Toxicity in NMRI mouse infected with Helicobacter pylori SS1 assessed as change in appetite at 10 to 20 mg/100g, po administered daily via gavage for 8 days starting from 1 week post-infection; assay type: organism-based; conditions: in vivo; outline: as §3
# [10] = Toxicity in NMRI mouse assessed as change in body weight at 10 to 20 mg/100g, po administered daily via gavage for 8 days; assay type: organism-based; conditions: in vivo, 192 h
# [11] = target: T1, Flavodoxin (Helicobacter pylori (strain ATCC 700392 / 26695) (Campylobacter pylori)); assay: Binding affinity to Helicobacter pylori flavodoxin by thermal upshift assay
# [12] = target: T1, Flavodoxin (Helicobacter pylori (strain ATCC 700392 / 26695) (Campylobacter pylori)); assay: Binding affinity to Helicobacter pylori flavodoxin by isothermal titration calorimetric method
# Escherichia coli = assay: Effect on growth of Escherichia coli DH5[alpha] after 48 hrs by resazurin-dye based microdilution assay; assay type: organism-based
# Staphylococcus aureus = assay: Effect on growth of Staphylococcus aureus ATCC 1228 after 48 hrs by resazurin-dye based microdilution assay; assay type: organism-based
# [13] = Therapeutic index, ratio of MCC50 for human HeLa cells to MIC for inhibition of flavodoxin in metronidazole-resistant Helicobacter pylori isolate 1 assessed as reduction in bacterial growth; assay type: toxicity; conditions: read-out: TI; outline: as §2
# [14] = Therapeutic index, ratio of MCC50 for human HeLa cells to MIC for inhibition of flavodoxin in metronidazole-resistant Helicobacter pylori isolate 2 assessed as reduction in bacterial growth; assay type: toxicity; conditions: read-out: TI; outline: as §2
# [15] = Therapeutic index, ratio of MCC50 for human HeLa cells to MIC for inhibition of flavodoxin in metronidazole-resistant Helicobacter pylori isolate 3 assessed as reduction in bacterial growth; assay type: toxicity; conditions: read-out: TI; outline: as §2
# [16] = Therapeutic index, ratio of MCC50 for human HeLa cells to MIC for inhibition of flavodoxin in clarithromycin/metronidazole-resistant Helicobacter pylori isolate 4 assessed as reduction in bacterial growth; assay type: toxicity; conditions: read-out: TI; outline: as §2
# [17] = Therapeutic index, ratio of MCC50 for human HeLa cells to MIC for inhibition of flavodoxin in rifampicin-resistant Helicobacter pylori isolate 5 assessed as reduction in bacterial growth; assay type: toxicity; conditions: read-out: TI; outline: as §2
# [18] = Therapeutic index, ratio of MCC50 for human HeLa cells to MIC for inhibition of flavodoxin in clarithromycin/metronidazole-resistant Helicobacter pylori isolate 6 assessed as reduction in bacterial growth; assay type: toxicity; conditions: read-out: TI; outline: as §2
# Helicobacter pylori = assay: Antibacterial activity against Helicobacter pylori SS1 infected in NMRI mouse assessed as bacterial eradication at 20 mg/100g, po administered daily via gavage for 8 days starting from 1 week post-infection and measured 8 days post-last dose; assay type: functional, organism-based
# Outline: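 Female 6-week-old SPF NMRI mice, 7 per condition, infected orogastrically on days 1 and 3 with 100 μL Hp SS1 (5 × 10^8 CFU/mL). From day 8, compound given daily by oral gavage for 8 days in 100 μL of 5–10% DMSO/95–90% olive oil. Sacrificed day 24; stomach homogenate CFU/g counted after 5 days microaerophilic culture at 37 °C. Infected vehicle-treated controls; Mann-Whitney U and unpaired t tests, p ≤ 0.05.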
# [19] = target: T1, Flavodoxin (Helicobacter pylori (strain ATCC 700392 / 26695) (Campylobacter pylori)); assay: Inhibition of flavodoxin in metronidazole-resistant Helicobacter pylori isolate 1 assessed as reduction in bacterial growth measured after 48 hrs by resazurin staining-based microdilution method
# Outline: (§4)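 Clinical isolates from gastric biopsies of patients who failed ≥2 therapies; resistance classified by EUCAST breakpoints. […] Read by resazurin colour change as the lowest concentration giving complete growth inhibition.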
# [20] = target: T1, Flavodoxin (Helicobacter pylori (strain ATCC 700392 / 26695) (Campylobacter pylori)); assay: Inhibition of flavodoxin in metronidazole-resistant Helicobacter pylori isolate 2 assessed as reduction in bacterial growth measured after 48 hrs by resazurin staining-based microdilution method; outline: as §4
# [21] = target: T1, Flavodoxin (Helicobacter pylori (strain ATCC 700392 / 26695) (Campylobacter pylori)); assay: Inhibition of flavodoxin in clarithromycin/metronidazole-resistant Helicobacter pylori isolate 4 assessed as reduction in bacterial growth measured after 48 hrs by resazurin staining-based microdilution method; outline: as §4
# [22] = target: T1, Flavodoxin (Helicobacter pylori (strain ATCC 700392 / 26695) (Campylobacter pylori)); assay: Inhibition of flavodoxin in clarithromycin/metronidazole-resistant Helicobacter pylori isolate 6 assessed as reduction in bacterial growth measured after 48 hrs by resazurin staining-based microdilution method
# [23] = Stability of the compound in DMSO-d6 at pH 1 incubated for 19 hrs under shaking condition by 1H-NMR analysis; assay type: physicochemical; conditions: pH 1, 19 h
# [24] = target: T1, Flavodoxin (Helicobacter pylori (strain ATCC 700392 / 26695) (Campylobacter pylori)); assay: Inhibition of flavodoxin in rifampicin-resistant Helicobacter pylori isolate 5 assessed as reduction in bacterial growth measured after 48 hrs by resazurin staining-based microdilution method; outline: as §4
SMILES,CC50 [1] [µM],MIC [2] [µM],MIC [3] [µM],MIC [4] [µM],selectivity ratio [5],selectivity ratio [6],selectivity ratio [7],Activity [8],Activity [9],Activity [10],Activity [11],Activity [12],Activity (Escherichia coli),Activity (Staphylococcus aureus),selectivity ratio [13],selectivity ratio [14],selectivity ratio [15],selectivity ratio [16],selectivity ratio [17],selectivity ratio [18],further results
NCCc1ccccc1 [PHENETHYLAMINE],> 1000,132,66,66,> 7.6,> 15,> 15,Non-Toxic,Non-Toxic,Non-Toxic,Active,Active,Non-Toxic,Non-Toxic,–,–,–,–,–,–,–
O=[N+]([O-])CCc1cc(C(F)(F)F)cc(C(F)(F)F)c1,> 1000,223,56,56,> 4.5,> 18,> 18,Non-Toxic,Non-Toxic,Non-Toxic,Active,Active,Non-Toxic,Non-Toxic,9,9,9,9,9,9,Activity (Helicobacter pylori): Active
COc1ccc(CSc2ccc(N)c3nonc23)cc1,–,13.9,27.8,27.8,–,–,–,–,–,–,Active,Active,–,–,–,–,–,–,–,–,inhibition [19]: Active; inhibition [20]: Active; inhibition [21]: Active; inhibition [22]: Active; Stability [23]: Stable
O=[N+]([O-])CCc1ccccc1,> 1000,212,212,106,> 4.7,> 4.7,> 9.4,–,–,–,Active,Active,Non-Toxic,Non-Toxic,4.7,4.7,4.7,605,4.7,4.7,–
COc1ccc(CSc2ccc([N+](=O)[O-])c3nonc23)cc1,–,0.78,1.6,6.3,–,–,–,–,–,–,Active,Active,–,–,–,–,–,–,–,–,Stability [23]: Stable
COc1ccc(CSc2cc(Cl)c(N)c3nonc23)cc1,> 1000,5.9,11.8,5.9,> 170,> 85,> 170,Non-Toxic,Non-Toxic,Non-Toxic,Active,Active,Non-Toxic,Non-Toxic,161,322,10,80,40,322,inhibition [19]: Active; inhibition [20]: Active; inhibition [21]: Active; inhibition [24]: Active; inhibition [22]: Active
COc1ccc(C2(C)SCc3cc(C)c(C)cc3CS2)cc1,–,6.1,3,3,–,–,–,–,–,–,Active,Active,–,–,–,–,–,–,–,–,Stability [23]: Stable

# Reference: ChEMBL document CHEMBL4364284, “Design, Synthesis, and Efficacy Testing of Nitroethylene- and 7-Nitrobenzoxadiazol-Based Flavodoxin Inhibitors against Helicobacter pylori Drug-Resistant Clinical Strains and in Helicobacter pylori-Infected Mice” (J Med Chem, 2019)
